Measured values reported in ChEMBL document CHEMBL1687827, “Profiling the Aspergillus fumigatus proteome in response to caspofungin” (2011).
The source made the active and inactive calls. The rule behind the calls is not given here.

Legend:
Aspergillus fumigatus [1] = assay: Induction of change in ribosomal protein S9 protein level in iTRAQ114 labelled secreted fraction of drug-susceptible Aspergillus fumigatus KU80 delta-akuB at 0.12 ug/ml after 24 hrs in YPD medium by MS (MS/MS) analysis relative to control; assay type: functional
Summary of the method: (§1)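 Conidia (1 × 10⁵/ml) grown in YPD, 37°C, 225 rpm, ± 0.12 μg/ml caspofungin; filtrate taken as secreted fraction, French-press lysate 5,000 × g pellet as cell wall/plasma membrane. Trypsin digests 8-plex iTRAQ-labelled (drug-free channels as references), pooled, 2D-chromatography, MS/MS. Median-normalized; protein ratio = median of unique-peptide ratios, log2 normalized.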

Aspergillus fumigatus [2] = assay: Induction of change in nuclear transport factor NTF-2, putative protein level in iTRAQ-116 labelled secreted fraction of drug-resistant Aspergillus fumigatus EMFR-S678P at 0.12 ug/ml after 48 hrs in YPD medium by MS (MS/MS) analysis relative to control; assay type: functional
Summary of the method: (§2)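 Conidia at 1 × 10⁵/ml were grown at 37°C, shaking at 225 rpm, in YPD with or without 0.12 μg/ml caspofungin for 24 or 48 h. The culture filtrate was kept as the secreted fraction. Mycelia were lysed by French press in HEPES/glycerol/EDTA/PMSF/DTT buffer, and the 5,000 × g pellet was washed to give CW/PM. Proteins were reduced, alkylated and trypsin-digested at 37°C overnight, then iTRAQ-labelled and run by 2D LC-MS/MS. Ratios are the median of unique-peptide ratios, median-normalized, versus the no-drug control.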

Aspergillus fumigatus [3] = assay: Induction of change in glucosamine-fructose-6-phosphate aminotransferase protein level in iTRAQ-118 labelled cell wall fraction of drug-resistant Aspergillus fumigatus EMFR-S678P at 0.12 ug/ml after 48 hrs in YPD medium by MS (MS/MS) analysis relative to control; assay type: functional; summary of the method: as §2
Aspergillus fumigatus [4] = assay: Induction of change in 60s ribosomal protein yl17-b gene expression in drug-susceptible Aspergillus fumigatus KU80 delta-akuB at 0.12 ug/ml after 24 hrs in YPD medium by microarray analysis relative to control; assay type: functional
Summary of the method: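 Mycelia grown in YPD ± 0.12 μg/ml caspofungin (1 × 10⁵ conidia/ml, 37°C, shaking) and harvested at 24 or 48 h. Total RNA extracted, DNase-treated and quality-checked; 2 μg labelled per TIGR SOP M007 and hybridized to whole-genome arrays. Three independent experiments with dye flip (6 replicates); drug vs untreated fold change.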

Aspergillus fumigatus [5] = assay: Induction of change in alkaline serine protease protein level in iTRAQ114 labelled cell wall fraction of drug-susceptible Aspergillus fumigatus KU80 delta-akuB at 0.12 ug/ml after 24 hrs in YPD medium by MS (MS/MS) analysis relative to control; assay type: functional
Summary of the method: (§3)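 Conidia at 1 × 10⁵/ml grown shaking at 37°C in YPD with or without 0.12 μg/ml caspofungin; mycelia filtered at 24 or 48 h. Secreted fraction taken from the filtrate; cell wall/plasma membrane pellet recovered after French-press lysis and a 5,000 × g spin. Proteins trypsin-digested and iTRAQ-labelled, drug vs no-drug channels at each time, then 2D LC-MS/MS. Protein ratio is the median of ratios from uniquely assigned peptides after median normalization.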

Aspergillus fumigatus [6] = assay: Induction of change in PT repeat family protein level in iTRAQ114 labelled secreted fraction of drug-susceptible Aspergillus fumigatus KU80 delta-akuB at 0.12 ug/ml after 24 hrs in YPD medium by MS (MS/MS) analysis relative to control; assay type: functional; summary of the method: as §3
Aspergillus fumigatus [7] = assay: Induction of change in phosphoglycerate kinase PgkA, putative protein level in iTRAQ-118 labelled cell wall fraction of drug-resistant Aspergillus fumigatus EMFR-S678P at 0.12 ug/ml after 24 hrs in YPD medium by MS (MS/MS) analysis relative to control; assay type: functional; summary of the method: as §2
Aspergillus fumigatus [8] = assay: Induction of change in GNAT family acetyltransferase, putative protein level in iTRAQ-118 labelled cell wall fraction of drug-susceptible Aspergillus fumigatus KU80 delta-akuB at 0.12 ug/ml after 24 hrs in YPD medium by MS (MS/MS) analysis relative to control; assay type: functional; summary of the method: as §3
Aspergillus fumigatus [9] = assay: Induction of change in sur7 protein, putative gene expression in drug-susceptible Aspergillus fumigatus KU80 delta-akuB at 0.12 ug/ml after 24 hrs in YPD medium by microarray analysis relative to control; assay type: functional
Summary of the method: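 Mycelia grown from 1 × 10⁵ conidia/ml in YPD at 37°C, 225 rpm, with or without 0.12 μg/ml caspofungin. Total RNA extracted, DNase-treated; 2 μg labelled per TIGR SOP M007 for whole-genome array hybridization. Three independent experiments with dye flip (6 replicates); >2-fold change deemed significant.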

Aspergillus fumigatus [10] = assay: Induction of change in aldehyde dehydrogenase, putative protein level in iTRAQ114 labelled secreted fraction of drug-resistant Aspergillus fumigatus EMFR-S678P at 0.12 ug/ml after 24 hrs in YPD medium by MS (MS/MS) analysis relative to control; assay type: functional; summary of the method: as §2
Aspergillus fumigatus [11] = assay: Induction of change in isocitrate dehydrogenase Idp1, putative protein level in iTRAQ-116 labelled secreted fraction of drug-susceptible Aspergillus fumigatus KU80 delta-akuB at 0.12 ug/ml after 48 hrs in YPD medium by MS (MS/MS) analysis relative to control; assay type: functional; summary of the method: as §1
Aspergillus fumigatus [12] = assay: Induction of change in Plasma membrane H-ATPase Pma1 protein level in iTRAQ114 labelled cell wall fraction of drug-resistant Aspergillus fumigatus EMFR-S678P at 0.12 ug/ml after 24 hrs in YPD medium by MS (MS/MS) analysis relative to control; assay type: functional; summary of the method: as §2
Aspergillus fumigatus [13] = assay: Induction of change in thioredoxin TrxA protein level in iTRAQ-118 labelled cell wall fraction of drug-resistant Aspergillus fumigatus EMFR-S678P at 0.12 ug/ml after 24 hrs in YPD medium by MS (MS/MS) analysis relative to control; assay type: functional, organism-based; summary of the method: as §2
Aspergillus fumigatus [14] = assay: Induction of change in phosphoglycerate kinase PgkA, putative protein level in iTRAQ-116 labelled secreted fraction of drug-susceptible Aspergillus fumigatus KU80 delta-akuB at 0.12 ug/ml after 48 hrs in YPD medium by MS (MS/MS) analysis relative to control; assay type: functional; summary of the method: as §1
Aspergillus fumigatus [15] = assay: Induction of change in Class III chitinase ChiA1 protein level in iTRAQ114 labelled cell wall fraction of drug-susceptible Aspergillus fumigatus KU80 delta-akuB at 0.12 ug/ml after 24 hrs in YPD medium by MS (MS/MS) analysis relative to control; assay type: functional; summary of the method: as §2
Aspergillus fumigatus [16] = assay: Induction of change in hypothetical protein locus AFUA_5G14680 level in iTRAQ-116 labelled secreted fraction of drug-susceptible Aspergillus fumigatus KU80 delta-akuB at 0.12 ug/ml after 48 hrs in YPD medium by MS (MS/MS) analysis relative to control; assay type: functional; summary of the method: as §1
Aspergillus fumigatus [17] = assay: Induction of change in 60S ribosomal protein P0 protein level in iTRAQ114 labelled cell wall fraction of drug-susceptible Aspergillus fumigatus KU80 delta-akuB at 0.12 ug/ml after 24 hrs in YPD medium by MS (MS/MS) analysis relative to control; assay type: functional; summary of the method: as §3
Aspergillus fumigatus [18] = assay: Induction of change in SUN domain protein (Uth1), putative protein level in iTRAQ-118 labelled cell wall fraction of drug-resistant Aspergillus fumigatus EMFR-S678P at 0.12 ug/ml after 24 hrs in YPD medium by MS (MS/MS) analysis relative to control; assay type: functional; summary of the method: as §2

**Q.** With `CC[C@H](C)C[C@H](C)CCCCCCCCC(=O)N[C@H]1C[C@@H](O)[C@@H](NCCN)NC(=O)[C@@H]2[C@@H](O)CCN2C(=O)[C@H]([C@H](O)CCN)NC(=O)[C@H]([C@H](O)[C@@H](O)c2ccc(O)cc2)NC(=O)[C@@H]2C[C@@H](O)CN2C(=O)[C@H]([C@@H](C)O)NC1=O` [CASPOFUNGIN] as the compound, how does the “fold change (FC)” value (Aspergillus fumigatus [1]) read?
**A.** 1.1

**Q.** And the “fold change (FC)” value (Aspergillus fumigatus [2])?
**A.** 1.07

**Q.** What about the “fold change (FC)” value (Aspergillus fumigatus [3]) of the same compound?
**A.** -1.07

**Q.** And the “fold change (FC)” value (Aspergillus fumigatus [4])?
**A.** 3.5

**Q.** What about the “fold change (FC)” value (Aspergillus fumigatus [5]) of the same compound?
**A.** 1.3

**Q.** And the “fold change (FC)” value (Aspergillus fumigatus [6])?
**A.** -3.5

**Q.** What about the “fold change (FC)” value (Aspergillus fumigatus [7]) of the same compound?
**A.** -1.15

**Q.** What about the “fold change (FC)” value (Aspergillus fumigatus [8]) of the same compound?
**A.** -2.6

**Q.** And the “fold change (FC)” value (Aspergillus fumigatus [9])?
**A.** -5.2

**Q.** What about the “fold change (FC)” value (Aspergillus fumigatus [10]) of the same compound?
**A.** 1.62

**Q.** What about the “fold change (FC)” value (Aspergillus fumigatus [11]) of the same compound?
**A.** -6.1

**Q.** What about the “fold change (FC)” value (Aspergillus fumigatus [12]) of the same compound?
**A.** -1.15

**Q.** And the Activity (Aspergillus fumigatus [13])?
**A.** inactive

**Q.** What about the “fold change (FC)” value (Aspergillus fumigatus [14]) of the same compound?
**A.** -2.8

**Q.** What about the “fold change (FC)” value (Aspergillus fumigatus [15]) of the same compound?
**A.** -12.1

**Q.** And the “fold change (FC)” value (Aspergillus fumigatus [16])?
**A.** -2.5

**Q.** What about the “fold change (FC)” value (Aspergillus fumigatus [17]) of the same compound?
**A.** 2.1

**Q.** What about the “fold change (FC)” value (Aspergillus fumigatus [18]) of the same compound?
**A.** 1.07
